Assay results taken from ChEMBL document CHEMBL2346540 (J Med Chem, 2013).

Experiments:
Assay type in all cases: ADME; call rule not given here
[1] = target: T1, Cytochrome P450 3A4 (Homo sapiens, UniProt P08684, S119A); assay: Binding affinity to CYP3A4 (3-22)-deleted S119A mutant (unknown origin) expressed in Escherichia coli assessed as increase in melting temperature by spectrophotometric analysis (reference value: 53.5 +/- 0.1 degC)
[2] = target: T2, Cytochrome P450 3A4 (Homo sapiens, UniProt P08684); assay: Binding affinity to C-terminal His-tagged wild type CYP3A4 (unknown origin) expressed in Escherichia coli by spectrophotometric analysis; conditions: read-out: Ks
T2 sequence (P08684 whole entry): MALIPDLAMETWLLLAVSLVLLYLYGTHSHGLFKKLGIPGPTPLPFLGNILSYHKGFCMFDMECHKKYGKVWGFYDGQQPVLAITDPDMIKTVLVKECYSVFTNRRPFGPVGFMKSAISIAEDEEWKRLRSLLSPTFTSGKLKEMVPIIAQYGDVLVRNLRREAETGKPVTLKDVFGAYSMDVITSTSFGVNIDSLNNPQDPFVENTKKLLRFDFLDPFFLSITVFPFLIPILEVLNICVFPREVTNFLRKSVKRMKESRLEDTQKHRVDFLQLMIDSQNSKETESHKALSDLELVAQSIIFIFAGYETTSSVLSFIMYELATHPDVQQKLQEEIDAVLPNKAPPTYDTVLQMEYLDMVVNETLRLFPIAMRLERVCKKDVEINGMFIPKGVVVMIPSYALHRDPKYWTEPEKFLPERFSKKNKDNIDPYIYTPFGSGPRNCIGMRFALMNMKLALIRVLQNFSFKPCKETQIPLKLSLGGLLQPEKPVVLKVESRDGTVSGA
How it was run: (§1)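 Spectrophotometric titration of purified enzyme with small aliquots of ligand in DMSO (final solvent ≤2%) in 50 mM phosphate, pH 7.4, 20% glycerol, 1 mM dithiothreitol; spectra recorded at room temperature and spectral dissociation constant Ks derived from absorbance change vs ligand concentration.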

[3] = target: T2, Cytochrome P450 3A4; assay: Ratio of ritonavir Ks to compound Ks for C-terminal His-tagged wild type CYP3A4 (unknown origin)
[4] = target: T2, Cytochrome P450 3A4; assay: Binding affinity to C-terminal His-tagged wild type CYP3A4 (unknown origin) expressed in Escherichia coli assessed as spectral changes by spectrophotometric analysis relative to control; how it was run: as §1
[5] = target: T1, Cytochrome P450 3A4; assay: Binding affinity to CYP3A4 (3-22)-deleted S119A mutant (unknown origin) expressed in Escherichia coli by spectrophotometric analysis; conditions: read-out: Ks; how it was run: as §1
[6] = target: T2, Cytochrome P450 3A4; assay: Binding affinity to C-terminal His-tagged wild type CYP3A4 (unknown origin) expressed in Escherichia coli assessed as rate constant of fast phase of reaction by stopped flow assay
[7] = target: T1, Cytochrome P450 3A4; assay: Binding affinity to CYP3A4 (3-22)-deleted S119A mutant (unknown origin) expressed in Escherichia coli by stopped flow assay
[8] = target: T2, Cytochrome P450 3A4; assay: Binding affinity to C-terminal His-tagged wild type CYP3A4 (unknown origin) expressed in Escherichia coli assessed as increase in melting temperature by spectrophotometric analysis (reference value: 52.1 +/- 0.1 degC)
[9] = target: T2, Cytochrome P450 3A4; assay: Ratio of compound binding constant to ritonavir binding constant for C-terminal His-tagged wild type CYP3A4 (unknown origin)
[10] = target: T2, Cytochrome P450 3A4; assay: Inhibition of C-terminal His-tagged wild type CYP3A4 (unknown origin)-mediated hydroxylation of 7-benzyloxy-4-trifluoromethylcoumarin expressed in Escherichia coli after 5 mins by fluorimetric analysis
How it was run: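 Reconstituted system at room temperature: CYP3A4 (0.3 μM) with rat CPR (0.6 μM) in 25 mM phosphate, pH 7.4, 3 mM MgCl2, preincubated 5 min with inhibitor with or without 100 μM NADPH, then 50 μM BFC added.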

[11] = target: T2, Cytochrome P450 3A4; assay: Binding affinity to C-terminal His-tagged wild type CYP3A4 (unknown origin)-bromoergocryptine complex expressed in Escherichia coli by spectrophotometric analysis; conditions: read-out: Ks
[12] = target: CYP3A4 (Homo sapiens, UniProt P08684); assay: Ratio of ritonavir IC50 to compound IC50 for C-terminal His-tagged wild type CYP3A4 (unknown origin); conditions: read-out: Ratio IC50
Sequence of CYP3A4 (P08684 whole entry): as above

T1 sequence (P08684 2-503 S119A limits assumed): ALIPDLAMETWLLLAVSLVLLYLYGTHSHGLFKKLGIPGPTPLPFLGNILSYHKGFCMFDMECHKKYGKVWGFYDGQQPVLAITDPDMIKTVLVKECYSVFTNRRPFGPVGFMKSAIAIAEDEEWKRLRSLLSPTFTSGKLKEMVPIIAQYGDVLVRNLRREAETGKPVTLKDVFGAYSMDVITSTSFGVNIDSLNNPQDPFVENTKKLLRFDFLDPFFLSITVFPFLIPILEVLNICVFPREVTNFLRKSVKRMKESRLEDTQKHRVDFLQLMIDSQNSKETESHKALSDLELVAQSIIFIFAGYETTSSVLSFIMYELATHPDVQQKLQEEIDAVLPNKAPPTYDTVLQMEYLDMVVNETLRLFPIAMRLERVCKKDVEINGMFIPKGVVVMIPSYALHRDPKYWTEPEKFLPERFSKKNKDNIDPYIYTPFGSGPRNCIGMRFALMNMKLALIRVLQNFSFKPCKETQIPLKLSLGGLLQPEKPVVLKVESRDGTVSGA

Row | SMILES | Tm [1] [°C] | Kd [2] [nM] | Ratio [3] | Activity [4] | Kd [5] [nM] | K [6] [s⁻¹] | K [7] [s⁻¹] | Tm [8] [°C] | Ratio [9] | IC50 [10] [nM] | Kd [11] [nM] | selectivity ratio [12]
1 | CC(C)c1nc(CN(C)C(=O)N[C@H](C(=O)N[C@H](CC[C@H](Cc2ccccc2)NC(=O)OCc2cccnc2)Cc2ccccc2)C(C)C)cs1 | 55.6 | 25 | 2 | Active | 65 | 7 | 0.32 | 57.2 | 5 | 130 | 5 | –
2 | CC(C)c1nc(CN(C)C(=O)N[C@H](C(=O)N[C@H](CC[C@H](Cc2ccccc2)NC(=O)OCc2cnco2)Cc2ccccc2)C(C)C)cs1 | 53.2 | 570 | – | 60% | 970 | 2.2 | 0.2 | 54.8 | – | 3400 | – | –
3 | CC(C)c1nc(CN(C)C(=O)N[C@H](C(=O)N[C@H](CC[C@H](Cc2ccccc2)NC(=O)OCc2cnc[nH]2)Cc2ccccc2)C(C)C)cs1 | 55.5 | 22 | 2 | Not Active | 67 | 1.9 | 0.17 | 56.5 | – | 280 | – | 2
